Data: ChEMBL document CHEMBL1139853, “Anxiolytic effects of erythrinian alkaloids from Erythrina mulungu” (2007)
Calls of active or inactive are those of the source. No cut-off for these calls is given here.

Columns and labels:
Mus musculus [1] = assay: Locomotor activity in Swiss mouse measured as number of crossings in the arena test at 3 mg/kg, po; format: functional
In short: (§1)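 Male Swiss mice (25-35 g, naive) given the test agent orally at 3-10 mg/kg as a saline suspension, 30 min before testing. Saline po served as vehicle; diazepam 2 mg/kg ip (saline + 2% Tween 80) was the reference. Arena locomotor test scoring crossings and rearings; mean ± SEM reported.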

Mus musculus [2] = assay: Locomotor activity in Swiss mouse measured as number of rearings in the arena test at 3 mg/kg, po; format: functional; in short: as §1
Mus musculus [3] = assay: Locomotor activity in Swiss mouse measured as number of crossings in the arena test at 10 mg/kg, po; format: functional; in short: as §1
Mus musculus [4] = assay: Locomotor activity in Swiss mouse measured as number of rearings in the arena test at 10 mg/kg, po; format: functional; in short: as §1
Mus musculus [5] = assay: Antianxiolytic activity in Swiss mouse assessed as impairment of inhibitory avoidance task by elevated T-maze test at 3 mg/kg, po; format: functional, organism-based; parameters: dose 3 mg/kg
In short: (§2)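 Naive male Swiss mice (25-35 g) received alkaloid suspended in saline (NaCl 0.9%) orally (3-10 mg/kg range) 30 min before testing, with saline vehicle controls. Inhibitory avoidance latency to leave the enclosed arm was measured in an elevated T-maze (38.5 cm high; three 30 cm × 5 cm arms). Analysis was one-way ANOVA followed by Duncan's test.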

Mus musculus [6] = assay: Antianxiolytic activity in Swiss mouse assessed as impairment of inhibitory avoidance task by elevated T-maze test at 10 mg/kg, po; format: functional, organism-based; parameters: dose 10 mg/kg; in short: as §2
Mus musculus [7] = assay: Antianxiolytic activity in Swiss mouse assessed as effect on latency to leave the open arm by elevated T maze test at 10 mg/kg; format: functional, organism-based; parameters: dose 10 mg/kg
In short: (§3)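 Male Swiss mice, 25-35 g, experimentally naive, group-housed 10 per cage on a 12 h light cycle at 23 ± 1 °C/55 ± 5% humidity. Test agent suspended in saline (NaCl 0.9%) and given orally (3-10 mg/kg) 30 min before the session; vehicle saline po; diazepam reference 2 mg/kg ip in saline + 2% Tween 80. Elevated T-maze 38.5 cm above the floor, three 30 cm × 5 cm arms. One-way ANOVA followed by Duncan's test.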

Mus musculus [8] = assay: Antianxiolytic activity in Swiss mouse assessed as reduction of latency to leave the enclosed arm by elevated T maze test at 10 mg/kg, po; format: functional, organism-based; parameters: dose 10 mg/kg; in short: as §3
Mus musculus [9] = assay: Antianxiolytic activity in Swiss mouse assessed as effect on latency to leave the open arm by elevated T maze test at 2 mg/kg, ip; format: functional, organism-based; parameters: dose 2 mg/kg
In short: (§4)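 Male Swiss mice (25-35 g, naive), group-housed on a 12 h light cycle. Diazepam was suspended in saline + 2% Tween 80 and given ip 30 min before the session. Elevated T-maze raised 38.5 cm above the floor, with three 30 cm × 5 cm arms; arm-exit latencies were recorded. Analysis was one-way ANOVA with Duncan's post hoc test.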

Mus musculus [10] = assay: Antianxiolytic activity in Swiss mouse assessed as reduction of latency to leave the enclosed arm by elevated T maze test at 2 mg/kg, ip; format: functional, organism-based; parameters: dose 2 mg/kg; in short: as §4
Mus musculus [11] = assay: Antianxiolytic activity in Swiss mouse assessed as reduction of latency to leave the enclosed arm by elevated T maze test at 3 mg/kg, po; format: functional, organism-based; parameters: dose 3 mg/kg; in short: as §3

| SMILES | Activity (Mus musculus [1]) | Activity (Mus musculus [2]) | Activity (Mus musculus [3]) | Activity (Mus musculus [4]) | Activity (Mus musculus [5]) | Activity (Mus musculus [6]) | Activity (Mus musculus [7]) | Activity (Mus musculus [8]) | Activity (Mus musculus [9]) | Activity (Mus musculus [10]) | Activity (Mus musculus [11]) |
| --- | --- | --- | --- | --- | --- | --- | --- | --- | --- | --- | --- |
| COc1cc2c(cc1OC)[C@]13C[C@@H](OC)C=CC1=CCN3C[C@H]2O | 135.3 | 29.6 | 159 | 29.63 | Active | Active |  |  |  |  |  |
| COc1cc2c(cc1OC)[C@]13C[C@@H](O)C=CC1=CCN3C[C@H]2O | 158.5 | 27.7 | 126.56 | 22.44 |  |  | inactive | Active |  |  |  |
| CN1C(=O)CN=C(c2ccccc2)c2cc(Cl)ccc21 |  |  |  |  | Active | Active |  | Active | inactive | Active |  |
| COc1cc2c(cc1OC)[C@]13C[C@@H](O)C=CC1=CCN3CC2 | 157.33 | 37.07 | 157.93 | 31.71 |  |  |  | Active |  |  | Active |
